Assay: Toxicity liver stage against HepG2, at 10uM
Assay type: cell-based
Design: test concentration 10 uM, cell line HepG2-A16-CD81EGFP
Settings: human, HepG2-A16-CD81EGFP cells; read-out: INHIBITION
Method in brief: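 Uninfected HepG2-A16-CD81EGFP cells, 3 × 10^3 per well, 1536-well, plated on prespotted compound at 10 μM final, parasite-free screening media added to match infected plates; puromycin 10 μM positive, DMSO 0.5% negative; run in parallel with 48 h PbLuc assay at 37 °C, 5% CO2; viability by CellTiter-Glo luminescence, normalized to controls.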

CC1=Nc2c(c(=O)[nH]n2C2CCCC2)C(c2ccc(C(=O)O)cc2)S1 (centres undefined)
cytotoxicity at 10 µM: -10.4%

CN(C)S(=O)(=O)N1CCC(Cn2cccn2)CC1
cytotoxicity at 10 µM: -10.9%

CC(C)n1cnc(C2CN(C)c3ccc(C(=O)NCC4CC4)cc32)n1 (centres undefined)
cytotoxicity at 10 µM: -2.19%

CCS(=O)(=O)N1CCc2ccc(=O)n(CC3CC3)c2CC1
cytotoxicity at 10 µM: 7.95%

CN(Cc1ccccc1)CC1CC2(CO1)CN(Cc1nccs1)C2 (centres undefined)
cytotoxicity at 10 µM: 8.88%

Cc1noc(C[C@@H]2COC[C@H]3CN(S(C)(=O)=O)C[C@@H]23)n1
cytotoxicity at 10 µM: 12.2%

Cc1cnc(N2CCOC3(CCCN(C(=O)C(C)C)C3)C2)nc1 (centres undefined)
cytotoxicity at 10 µM: 10.9%

COCC1CC2(CCN(C(=O)C3CCSCC3)CC2)CO1 (centres undefined)
cytotoxicity at 10 µM: -8.93%

CN(C)Cc1cc(=O)n2c(n1)CN(Cc1ccco1)CCC2
cytotoxicity at 10 µM: 7.07%

O=C1COC2(CCN(c3ncccn3)CC2)CN1c1ccsc1
cytotoxicity at 10 µM: -0.31%

COc1cc(N2CCc3ncnc(-c4cnn(C)c4)c3CC2)ncn1
cytotoxicity at 10 µM: 8.46%

CC(C)C(=O)N1CCN(S(=O)(=O)C2CC2)CC2(CC(=O)N(C)C2)C1 (centres undefined)
cytotoxicity at 10 µM: 8.4%

Cc1ccc(N2CCC3(CCN(Cc4nccs4)CC3)CC2)nn1
cytotoxicity at 10 µM: 10.6%

O=C(c1c2c(NCC3CC3)ncnc2n2ccccc12)N1CCCC1
cytotoxicity at 10 µM: 9.31%

Fc1cccnc1N1CCOCC2(CCCNC2)C1 (centres undefined)
cytotoxicity at 10 µM: 3.44%

Cn1cc(CN2CCc3ncn(C)c3C2COCc2cccnc2)cn1 (centres undefined)
cytotoxicity at 10 µM: 6.86%

CCNC(=O)c1sccc1N(C)S(=O)(=O)c1ccc(Cl)cc1
cytotoxicity at 10 µM: 10.8%

Cc1cc(NC(=O)c2nn(C3CCS(=O)(=O)C3)c3c2CCCC3)no1 (centres undefined)
cytotoxicity at 10 µM: 3.85%

O=C(NCC1CC1)[C@H]1CC[C@@H]2[C@@H](CCN2Cc2ccoc2)O1
cytotoxicity at 10 µM: -14.1%

CN1C(=O)C[C@@H]2[C@@H]1CCN2S(=O)(=O)Cc1ccccc1
cytotoxicity at 10 µM: -5.76%

Cc1c(Cl)cccc1NCc1nc2n(n1)CCCCC2
cytotoxicity at 10 µM: 10.6%

Cc1ccc2nnc(C(=O)NCCCn3cccn3)nc2c1
cytotoxicity at 10 µM: -7.93%

CSc1nc2ccsc2c(=O)n1CC(=O)NC1CCCCC1
cytotoxicity at 10 µM: 4.45%

Cc1c(Cl)c(C(F)(F)F)nn1C(C)C(=O)NC1CCN(C)CC1 (centres undefined)
cytotoxicity at 10 µM: -3.13%

Cc1nc(C)n(CCC(=O)NCC2CCCOC2)n1 (centres undefined)
cytotoxicity at 10 µM: 4.3%

Cc1nc(NC2CCCC2)cc(C2CCN2c2ncccn2)n1 (centres undefined)
cytotoxicity at 10 µM: -0.943%

Cc1c[nH]c(C2CN(Cc3ccccc3C(=O)O)CCO2)n1 (centres undefined)
cytotoxicity at 10 µM: -0.822%

CN1CCN(C(=O)CCCc2ccccc2)CC(O)(Cn2cccn2)C1 (centres undefined)
cytotoxicity at 10 µM: -1.93%

COc1ccc2c(c1)C(=O)NC1(CC2)CCN(Cc2ccncc2)C1 (centres undefined)
cytotoxicity at 10 µM: 3.44%

CC(C)n1nnc(CC(=O)NCC2(c3cccc(F)c3)CCCC2)n1
cytotoxicity at 10 µM: 4.5%

CC1CCc2nn(CCNC(=O)Cc3ccc(F)cc3)c(=O)cc2C1 (centres undefined)
cytotoxicity at 10 µM: 7.61%

CN(C)c1cccc(C2CCN(C3COCC3O)CC2)n1 (centres undefined)
cytotoxicity at 10 µM: -13.9%

CNc1nccnc1C1CN(Cc2ccc(OCC(=O)O)cc2)CCO1 (centres undefined)
cytotoxicity at 10 µM: -5.73%

Nc1nccnc1C1CN(C(=O)c2ccnnc2)CCO1 (centres undefined)
cytotoxicity at 10 µM: 9.48%

Cn1cc(CN2CCc3c(nc(-c4ccccn4)[nH]c3=O)C2)cn1
cytotoxicity at 10 µM: -5.05%

Cc1ccc(CC(=O)N(C)CC2(O)CCN(c3ccccn3)C2)s1 (centres undefined)
cytotoxicity at 10 µM: -10.4%

CN(c1cccnc1N1CCCC1)S(=O)(=O)c1cnn(C)c1
cytotoxicity at 10 µM: -4.28%

CCN(CC)S(=O)(=O)CC(=O)N1CCc2ccc(Cl)cc21
cytotoxicity at 10 µM: -5.42%

CC(C)Cc1cc(C(=O)N2CCC(Cc3cnn(C)c3)C2)cc(O)n1 (centres undefined)
cytotoxicity at 10 µM: -2.1%

CN(Cc1cc(F)cc2cccnc12)CC1CCN(CCO)CC1
cytotoxicity at 10 µM: 1.9%

Cc1noc(C(C)C)c1C(=O)N1CCC(n2cccn2)CC1
cytotoxicity at 10 µM: -4.32%

CC(C)(C)c1ccc(S(=O)(=O)CCNC(=O)c2cnccn2)cc1
cytotoxicity at 10 µM: 4.92%

CC(C)c1ocnc1C(=O)Nc1cccc(Cn2ccccc2=O)c1
cytotoxicity at 10 µM: 8.15%

CCCOCCOC(=O)c1ccc2c(c1)[nH]c(=O)n2C
cytotoxicity at 10 µM: -16.4%

CCCc1noc(CN2CCN(CCC(C)C)CC2)n1
cytotoxicity at 10 µM: -1.48%

CCNS(=O)(=O)c1ccc(C)c(C(=O)N(CCC#N)Cc2ccco2)c1
cytotoxicity at 10 µM: 5.44%

Cc1nc(CNC2CCCN(c3cccnn3)C2)no1 (centres undefined)
cytotoxicity at 10 µM: -5.55%

COCCOCCNC(=O)c1cccc(Cn2nc(C)cc2C)c1
cytotoxicity at 10 µM: 17.6%

CCC(NC(=O)Nc1ccc(OC)c(C)c1)c1ccncc1 (centres undefined)
cytotoxicity at 10 µM: -2.07%

CC(C)N1C(=O)CC(NC(=O)c2cc(Cl)sc2Cl)C1=O (centres undefined)
cytotoxicity at 10 µM: -2.27%

Cc1cc(N)nc(SC2CCCN(Cc3ccccc3)C2=O)n1 (centres undefined)
cytotoxicity at 10 µM: -5.45%

Cc1cc(C(=O)Nc2ccc(OC3CCOCC3)c(C)c2)[nH]n1
cytotoxicity at 10 µM: -8.03%

Cc1n[nH]c(C)c1C1CCCN1C(=O)c1cc(Br)c[nH]1 (centres undefined)
cytotoxicity at 10 µM: -4.08%

Cc1ncc2c(n1)CN(CCOCC(F)(F)F)CC2
cytotoxicity at 10 µM: -0.598%

CN(C)S(=O)(=O)CCCOc1cccc(-n2ccnc2)c1
cytotoxicity at 10 µM: 14%

Fc1ccc(-c2nnc(CNC3CCc4ncnn4C3)o2)cc1 (centres undefined)
cytotoxicity at 10 µM: -3.67%

COC(=O)N1CCCC(C(=O)N(C)C)C1 (centres undefined)
cytotoxicity at 10 µM: -5.87%

O=C1NCC(C(=O)Nc2ccc(=O)n(Cc3ccccc3Cl)c2)N1 (centres undefined)
cytotoxicity at 10 µM: -1.73%

Cc1noc(C)c1CN(C)C(=O)Cn1c(=O)n(C)c2ccccc21
cytotoxicity at 10 µM: -4.32%

N#Cc1cn(CC(=O)NC2CC2)c2ccc(Br)cc2c1=O
cytotoxicity at 10 µM: 27.4%

COc1ccc(CNC(=O)CNc2cc3c(cc2Cl)OCCCO3)cc1
cytotoxicity at 10 µM: 3.25%

N#Cc1cccc(SCCS(N)(=O)=O)c1
cytotoxicity at 10 µM: -2.53%

O=C(NC1(c2cccc(F)c2)CCOCC1)c1ccccn1
cytotoxicity at 10 µM: -12.3%

COCCN(C)Cc1ccc(OC)c(OC(F)F)c1
cytotoxicity at 10 µM: -5.5%

COCC1CN(C(=O)CC2=CCCCC2)Cc2nnn(CC3CC3)c21 (centres undefined)
cytotoxicity at 10 µM: -116%

O=C(c1cccs1)N1CC[C@H]2C[C@@H](c3nnc(C4CC4)o3)O[C@@H]2C1
cytotoxicity at 10 µM: -109%

O=C([C@H]1CN(Cc2nccs2)C[C@H]2OCC[C@@H]12)N1CCCC1
cytotoxicity at 10 µM: -94.1%

COCCO[C@H]1CCN(C(=O)C2CCOCC2)[C@H]1Cc1ccncc1
cytotoxicity at 10 µM: 4.32%

O=C(CC1CC1)N(Cc1cccnc1)CC1CCN(C2CCCC2)CC1
cytotoxicity at 10 µM: 5.95%

CCOCCC(=O)N1Cc2cnc(-c3ccccc3)nc2C1
cytotoxicity at 10 µM: -6.88%

CCN(CC)Cc1nc(Cc2cccc(C(F)(F)F)c2)no1
cytotoxicity at 10 µM: 9.76%

Cc1nc(N2C[C@@H](CN3CCCN(C)CC3)[C@@H](CO)C2)c2sccc2n1
cytotoxicity at 10 µM: -8.64%

CSc1ccccc1C(=O)C1CCCN(Cc2cc(C(C)C)[nH]n2)C1 (centres undefined)
cytotoxicity at 10 µM: -4.01%

CC(C)c1cc(C2CCCN2C(=O)c2cn3ccsc3n2)no1 (centres undefined)
cytotoxicity at 10 µM: -2.33%

CCOCCc1nc(CCc2ccccc2)n[nH]1
cytotoxicity at 10 µM: 10.3%

CCC(=O)N1CCN(C(=O)c2ccc(COC)o2)[C@H]2CS(=O)(=O)C[C@H]21
cytotoxicity at 10 µM: -10.9%

Cc1cnc(-c2cccc(-c3ccn(CCCO)n3)c2)nc1N(C)C
cytotoxicity at 10 µM: -7.6%

CC(=O)c1ccc(NC(=O)N(CCN(C)C)Cc2ccc(C)s2)cc1
cytotoxicity at 10 µM: -16.5%

CC(Cc1ccccn1)N(C)Cc1ccc2c(c1)CCO2 (centres undefined)
cytotoxicity at 10 µM: -0.0105%

CCc1cc(NCc2cc(CC(C)C)on2)n2nccc2n1
cytotoxicity at 10 µM: 3.59%

O=C1CCC2(CCCO2)CCN1Cc1noc(C2CCCC2)n1 (centres undefined)
cytotoxicity at 10 µM: 4.24%

COc1ccc(C)cc1C(C(=O)O)N1CCN(Cc2ccccn2)CC1 (centres undefined)
cytotoxicity at 10 µM: 4.4%

Cc1ccc(-c2nc(CNC(C)CCO)[nH]c2-c2ccccn2)cc1 (centres undefined)
cytotoxicity at 10 µM: -6.78%

O=C(CC[C@@H]1CCCN2CCCC[C@H]12)NCCc1cc(O)ncn1
cytotoxicity at 10 µM: -1.91%

Cc1nn(C)c(Oc2ccc(Cl)cc2)c1CN1CCOC(CN)C1 (centres undefined)
cytotoxicity at 10 µM: 8.85%

Cc1ccc(-c2noc(CC[C@@H]3CCCN4CCCC[C@H]34)n2)nn1
cytotoxicity at 10 µM: -4.56%

CCn1c(C)nnc1SCCNc1nc(C)nc2c1cnn2C
cytotoxicity at 10 µM: 7.9%

CSCCc1c(-c2ccccc2)ncn1CC(C)(C)N1CCCC1
cytotoxicity at 10 µM: -47.8%

CCC[C@H]1CN(CCS(C)(=O)=O)C[C@@H]1NC(=O)c1ccccn1
cytotoxicity at 10 µM: 1.13%

COCc1cc(NCCc2ccc(S(N)(=O)=O)cc2)n2nccc2n1
cytotoxicity at 10 µM: 6.45%

Cn1ccnc1CN1C[C@@H](CN2CCC(CO)CC2)[C@@H](CO)C1
cytotoxicity at 10 µM: -15.5%

CC(C)NC(=O)[C@@H]1C[C@H](N)CN1C(=O)c1cc2ccccc2[nH]c1=O
cytotoxicity at 10 µM: 10.3%

O[C@H]1[C@H](n2cc(-c3ccccc3)nn2)c2ccccc2C12CCNCC2
cytotoxicity at 10 µM: 7.62%

CNc1nc(CNC(=O)Nc2cccc(CSC)c2)cs1
cytotoxicity at 10 µM: -3.01%

CC1CN(CC(=O)Nc2nccs2)CCN1Cc1nccn1C (centres undefined)
cytotoxicity at 10 µM: -15.4%

c1ccc(Cc2noc(CN3CCCCC3Cn3cncn3)n2)cc1 (centres undefined)
cytotoxicity at 10 µM: -13.2%

CS(=O)(=O)N1CCCN(C(=O)c2ccc(Cn3ccccc3=O)o2)CC1
cytotoxicity at 10 µM: -3.41%

Cc1nc2cc(C(=O)N3CCCC(n4cncn4)C3)ccc2n1C (centres undefined)
cytotoxicity at 10 µM: -8.26%

CCC1CN(CCC(=O)N(C)C)CCN1CCOC (centres undefined)
cytotoxicity at 10 µM: -6.34%

CCc1ccc(C(=O)O)cc1S(=O)(=O)Nc1ccc(F)c(C#N)c1
cytotoxicity at 10 µM: -10.9%

Cc1cc(-c2nccs2)nc(C2CCN(Cc3ccncc3)CC2)n1
cytotoxicity at 10 µM: 8.6%

c1ccc(NCc2cn3c(n2)CN(Cc2cccs2)CC3)nc1
cytotoxicity at 10 µM: 5.22%

CC(C)NC(=O)[C@@H]1CN(Cc2ccc3c(c2)OCO3)C[C@H]2OCC[C@H]21
cytotoxicity at 10 µM: 3.65%

O=C(NC1CCCC1)C1(Cc2cc(C3CCOC3)no2)CCNCC1 (centres undefined)
cytotoxicity at 10 µM: -1.57%

NC(=O)c1ccc(C2CCCNC2)nc1 (centres undefined)
cytotoxicity at 10 µM: -15.1%

CCCN1CCC2(CC1)CN(C(=O)c1cccnc1)c1ccc(F)cc12
cytotoxicity at 10 µM: -104%

c1cnc(N2CCOCC3(CN(Cc4cc[nH]n4)CCO3)C2)nc1 (centres undefined)
cytotoxicity at 10 µM: 10%

CCS(=O)(=O)N1CCC2(CCN(Cc3nccs3)CC2)CC1
cytotoxicity at 10 µM: 7.13%

O=c1[nH][nH]c2cn(-c3ccc(F)cc3)c(=O)n12
cytotoxicity at 10 µM: -1.45%
